The source made the active and inactive calls. The rule behind the calls is not given here.
Experiments:
[1] = Inhibition of calf primase of DNA polymerase alpha; set-up: species or system Bos taurus
Outline: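 Calf primase of pol α and mouse IMP dehydrogenase type II measured by standard assays per manufacturer's specifications. Activity relative to no-compound control (100%).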

[2] = Inhibition of calf DNA polymerase alpha using poly(dA)/oligo(dT)18 (A/T = 2/1) and dTTP as the DNA template-primer and nucleotide substrate after 60 mins; set-up: species or system Bos taurus
Outline: (§1)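 Compound in DMSO, sonicated 30 s. Premixed 0 °C, 10 min with enzyme (0.05 units) in 50 mM Tris-HCl pH 7.5, 1 mM DTT, 50% glycerol, 0.1 mM EDTA, then added to standard reaction mixture. Template-primers: poly(dA)/oligo(dT)18 (2/1) for pols, oligo(dT)18 for TdT, poly(rA)/oligo(dT)18 for HIV-1 RT, with [3H]dTTP. 60 min at 37 °C (Taq 74 °C). Activity relative to no-inhibitor control; mean ± SE of three experiments.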

[3] = target: DNA polymerase kappa (Homo sapiens, UniProt Q9UBT6); assay: Inhibition of C-terminal His6-tagged human DNA polymerase kappa (amino acids 1 to 560) using poly(dA)/oligo(dT)18 (A/T = 2/1) and dTTP as the DNA template-primer and nucleotide substrate after 60 mins; outline: as §1
[4] = species: Homo sapiens; assay: Inhibition of histidine-tagged human DNA polymerase gamma using poly(dA)/oligo(dT)18 (A/T = 2/1) and dTTP as the DNA template-primer and nucleotide substrate at 10 uM after 60 mins; outline: as §1
[5] = target: T1, DNA polymerase lambda (Homo sapiens) (UniProt Q9UGP5); assay: Inhibition of recombinant His-tagged human DNA polymerase lambda using bovine deoxyribonuclease 1-treated DNA and dNTP as the DNA template-primer and nucleotide substrate at 10 uM after 60 mins
T1 sequence (whole entry): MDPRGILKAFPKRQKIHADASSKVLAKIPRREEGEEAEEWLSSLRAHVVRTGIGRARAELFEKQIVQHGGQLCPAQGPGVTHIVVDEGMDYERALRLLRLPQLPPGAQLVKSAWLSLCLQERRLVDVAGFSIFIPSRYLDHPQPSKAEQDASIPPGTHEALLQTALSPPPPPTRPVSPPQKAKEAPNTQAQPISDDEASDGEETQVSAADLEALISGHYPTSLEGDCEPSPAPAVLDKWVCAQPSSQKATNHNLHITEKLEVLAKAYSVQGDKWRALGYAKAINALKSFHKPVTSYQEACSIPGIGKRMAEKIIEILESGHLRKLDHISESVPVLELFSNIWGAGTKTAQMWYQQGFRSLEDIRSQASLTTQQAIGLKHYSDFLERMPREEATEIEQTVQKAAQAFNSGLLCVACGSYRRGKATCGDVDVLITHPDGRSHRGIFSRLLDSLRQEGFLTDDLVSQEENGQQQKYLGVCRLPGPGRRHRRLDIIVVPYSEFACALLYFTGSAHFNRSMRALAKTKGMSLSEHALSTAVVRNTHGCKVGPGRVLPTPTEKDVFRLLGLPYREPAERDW

[6] = tested on: Mus musculus; assay: Antiinflammatory activity in mouse assessed as inhibition of TPA-induced mouse ear edema at 500 ug/ear administered 30 mins before TPA challenge measured after 7 hrs relative to untreated control; format: functional, organism-based
Outline: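 Compound (500 µg) applied to one mouse ear; 30 min later TPA (0.5 µg) applied to both ears. Edema scored after 7 h and expressed as percentage of edema. Mean ± SE, n = 6.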

[7] = target: Human immunodeficiency virus type 1 reverse transcriptase (Human immunodeficiency virus 1, UniProt Q72547); assay: Inhibition of HIV-1 reverse transcriptase using poly(rA)/oligo(dT)18(A/T = 2/1) and dTTP as the DNA template-primer and nucleotide substrate after 60 mins; outline: as §1
[8] = species: Homo sapiens; assay: Inhibition of histidine-tagged human DNA polymerase gamma using bovine deoxyribonuclease 1-treated DNA and dNTP as the DNA template-primer and nucleotide substrate at 10 uM after 60 mins
[9] = target: Polynucleotide kinase (Enterobacteria phage T4, UniProt P06855); assay: Inhibition of T4 polynucleotide kinase using 5'-hydroxyl termini of DNA and [gamma-32ATP] after 30 mins by liquid scintillation counting; set-up: species or system Tequatrovirus T4
[10] = target: DNA polymerase beta (Rattus norvegicus, UniProt P06766); assay: Inhibition of rat pol beta using poly(dA)/oligo(dT)18 (A/T = 2/1) and dTTP as the DNA template-primer and nucleotide substrate after 60 mins; outline: as §1
[11] = target: T7 RNA polymerase (Enterobacteria phage T7, UniProt P00573); assay: Inhibition of T7 RNA polymerase using salmon sperm DNA and [3H]UTP at 25 degree C after 30 mins by liquid scintillation counting; set-up: species or system Escherichia phage T7
[12] = tested on: RAW264.7; assay: Cytotoxicity against mouse RAW264.7 cells at 5 uM; format: cell-based; conditions: raw264.7, 5 µM
[13] = target: DNA nucleotidylexotransferase (Bos taurus, UniProt P06526); assay: Inhibition of calf thymus TdT using oligo(dT)18 (3'-OH) and dTTP as the DNA template-primer and nucleotide substrate after 60 mins; outline: as §1
[14] = species: Bos taurus; assay: Inhibition of calf DNA polymerase alpha using bovine deoxyribonuclease 1-treated DNA and dNTP as the DNA template-primer and nucleotide substrate at 10 uM after 60 mins
[15] = target: Deoxyribonuclease-1 (Bos taurus, UniProt P00639); assay: Inhibition of bovine deoxyribonuclease I by agarose gel electrophoresis
[16] = Inhibition of Escherichia coli DNA polymerase 1 Klenow fragment using poly(dA)/oligo(dT)18 (A/T = 2/1) and dTTP as the DNA template-primer and nucleotide substrate after 60 mins; outline: as §1
[17] = target: DNA polymerase iota (Mus musculus, UniProt Q6R3M4); assay: Inhibition of C-terminal His6-tagged mouse DNA polymerase iota using poly(dA)/oligo(dT)18 (A/T = 2/1) and dTTP as the DNA template-primer and nucleotide substrate after 60 mins; outline: as §1
[18] = target: DNA polymerase lambda (Homo sapiens, UniProt Q9UGP5); assay: Inhibition of His-tagged human DNA polymerase lambda using poly(dA)/oligo(dT)18 (A/T = 2/1) and dTTP as the DNA template-primer and nucleotide substrate after 60 mins; outline: as §1
[19] = target: DNA polymerase I, thermostable (Thermus aquaticus, UniProt P19821); assay: Inhibition of Taq polymerase using poly(dA)/oligo(dT)18 (A/T = 2/1) and dTTP as the DNA template-primer and nucleotide substrate at 74 degree C after 60 mins; outline: as §1
[20] = Cytotoxicity against mouse RAW264.7 cells; format: cell-based; conditions: read-out: LD50 (the source's name)
[21] = Inhibition of cauliflower DNA polymerase alpha using poly(dA)/oligo(dT)18 (A/T = 2/1) and dTTP as the DNA template-primer and nucleotide substrate after 60 mins; set-up: species or system Brassica oleracea var. botrytis; outline: as §1
[22] = Inhibition of histidine-tagged human DNA polymerase gamma using poly(dA)/oligo(dT)18 (A/T = 2/1) and dTTP as the DNA template-primer and nucleotide substrate after 60 mins; outline: as §1
[23] = tested on: Nucleic Acid; assay: Binding affinity to DNA assessed as thermal transition of DNA relative to control; format: nucleic-acid assay
[24] = target: DNA-directed DNA polymerase (Enterobacteria phage T4, UniProt P04415); assay: Inhibition of T4 pol using poly(dA)/oligo(dT)18 (A/T = 2/1) and dTTP as the DNA template-primer and nucleotide substrate after 60 mins; set-up: species or system Tequatrovirus T4; outline: as §1
DNA-directed DNA polymerase, sequence (P04415 whole entry): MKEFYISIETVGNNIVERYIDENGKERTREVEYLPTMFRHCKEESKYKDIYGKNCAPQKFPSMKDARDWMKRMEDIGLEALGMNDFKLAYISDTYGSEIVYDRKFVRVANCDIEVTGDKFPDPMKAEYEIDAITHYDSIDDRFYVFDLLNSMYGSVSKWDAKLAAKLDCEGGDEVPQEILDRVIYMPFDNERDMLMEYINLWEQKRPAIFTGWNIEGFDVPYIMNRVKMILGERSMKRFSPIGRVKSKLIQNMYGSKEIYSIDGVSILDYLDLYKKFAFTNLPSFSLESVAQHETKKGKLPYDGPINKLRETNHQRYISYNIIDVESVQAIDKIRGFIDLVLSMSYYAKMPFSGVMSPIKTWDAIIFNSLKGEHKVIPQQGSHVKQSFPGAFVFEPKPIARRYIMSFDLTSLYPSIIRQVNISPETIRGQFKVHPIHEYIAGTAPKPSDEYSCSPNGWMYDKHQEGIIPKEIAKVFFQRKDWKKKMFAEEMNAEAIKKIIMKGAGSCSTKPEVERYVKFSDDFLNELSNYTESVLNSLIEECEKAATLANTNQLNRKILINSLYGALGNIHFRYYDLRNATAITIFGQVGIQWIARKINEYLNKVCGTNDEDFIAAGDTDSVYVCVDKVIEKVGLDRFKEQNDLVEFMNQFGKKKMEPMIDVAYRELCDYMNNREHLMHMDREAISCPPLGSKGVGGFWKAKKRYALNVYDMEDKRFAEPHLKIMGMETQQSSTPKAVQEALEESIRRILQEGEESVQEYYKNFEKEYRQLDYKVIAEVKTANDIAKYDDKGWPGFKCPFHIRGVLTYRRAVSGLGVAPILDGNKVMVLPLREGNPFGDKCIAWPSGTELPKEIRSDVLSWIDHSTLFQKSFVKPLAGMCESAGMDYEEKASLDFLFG

DNA polymerase I, thermostable, sequence (P19821 whole entry): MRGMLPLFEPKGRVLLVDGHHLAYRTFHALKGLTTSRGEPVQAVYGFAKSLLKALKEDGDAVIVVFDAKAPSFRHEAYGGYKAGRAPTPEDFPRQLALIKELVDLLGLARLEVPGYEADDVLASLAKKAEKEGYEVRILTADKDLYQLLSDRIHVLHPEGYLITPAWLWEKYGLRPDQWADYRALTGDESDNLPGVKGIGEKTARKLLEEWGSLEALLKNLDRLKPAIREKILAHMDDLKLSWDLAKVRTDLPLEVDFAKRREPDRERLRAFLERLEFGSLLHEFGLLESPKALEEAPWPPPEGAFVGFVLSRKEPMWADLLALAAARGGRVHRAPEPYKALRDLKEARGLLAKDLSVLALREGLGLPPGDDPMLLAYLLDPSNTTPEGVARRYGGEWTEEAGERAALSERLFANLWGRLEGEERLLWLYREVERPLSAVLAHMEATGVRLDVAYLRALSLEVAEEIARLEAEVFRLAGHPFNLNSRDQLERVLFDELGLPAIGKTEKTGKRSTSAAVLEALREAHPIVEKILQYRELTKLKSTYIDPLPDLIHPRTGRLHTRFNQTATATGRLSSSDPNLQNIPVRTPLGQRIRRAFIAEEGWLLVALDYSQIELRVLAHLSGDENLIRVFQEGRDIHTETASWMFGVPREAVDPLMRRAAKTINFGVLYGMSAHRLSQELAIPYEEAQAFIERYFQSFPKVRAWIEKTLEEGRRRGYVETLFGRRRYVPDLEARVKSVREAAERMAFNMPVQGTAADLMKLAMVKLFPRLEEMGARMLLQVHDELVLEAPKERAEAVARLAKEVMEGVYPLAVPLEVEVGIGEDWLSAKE
DNA nucleotidylexotransferase, sequence (P06526 whole entry): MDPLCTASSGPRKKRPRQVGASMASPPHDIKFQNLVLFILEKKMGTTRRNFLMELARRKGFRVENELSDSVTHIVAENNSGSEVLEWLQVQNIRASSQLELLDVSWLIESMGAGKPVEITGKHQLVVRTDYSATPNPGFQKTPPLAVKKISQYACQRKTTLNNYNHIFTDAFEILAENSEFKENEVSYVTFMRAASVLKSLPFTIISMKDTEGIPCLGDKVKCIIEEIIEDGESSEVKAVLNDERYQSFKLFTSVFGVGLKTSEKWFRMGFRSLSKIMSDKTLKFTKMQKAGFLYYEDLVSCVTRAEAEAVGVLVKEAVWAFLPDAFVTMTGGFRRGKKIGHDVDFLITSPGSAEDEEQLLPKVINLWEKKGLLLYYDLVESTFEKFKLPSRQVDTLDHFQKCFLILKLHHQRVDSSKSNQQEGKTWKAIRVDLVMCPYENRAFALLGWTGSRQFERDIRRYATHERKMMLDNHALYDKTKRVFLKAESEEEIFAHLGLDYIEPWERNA
DNA polymerase iota, sequence (Q6R3M4 whole entry): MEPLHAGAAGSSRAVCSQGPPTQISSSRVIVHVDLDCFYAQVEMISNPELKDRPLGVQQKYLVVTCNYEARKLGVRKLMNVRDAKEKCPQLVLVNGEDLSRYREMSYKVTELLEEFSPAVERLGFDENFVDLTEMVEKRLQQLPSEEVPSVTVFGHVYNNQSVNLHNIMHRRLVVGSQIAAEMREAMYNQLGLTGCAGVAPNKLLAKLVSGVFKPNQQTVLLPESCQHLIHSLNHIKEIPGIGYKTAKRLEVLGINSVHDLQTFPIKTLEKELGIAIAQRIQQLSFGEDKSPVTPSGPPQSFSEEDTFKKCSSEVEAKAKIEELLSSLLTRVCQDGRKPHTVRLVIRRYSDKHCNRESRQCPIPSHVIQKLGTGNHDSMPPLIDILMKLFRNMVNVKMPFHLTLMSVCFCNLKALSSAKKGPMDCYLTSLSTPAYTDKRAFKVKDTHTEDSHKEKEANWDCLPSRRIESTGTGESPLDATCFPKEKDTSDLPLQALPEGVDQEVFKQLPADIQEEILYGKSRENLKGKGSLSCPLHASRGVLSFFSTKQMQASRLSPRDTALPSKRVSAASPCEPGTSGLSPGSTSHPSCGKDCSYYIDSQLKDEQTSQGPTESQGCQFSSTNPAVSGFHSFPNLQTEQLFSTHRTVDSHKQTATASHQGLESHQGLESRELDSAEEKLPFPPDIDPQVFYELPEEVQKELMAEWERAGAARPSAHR
Polynucleotide kinase, sequence (P06855 whole entry): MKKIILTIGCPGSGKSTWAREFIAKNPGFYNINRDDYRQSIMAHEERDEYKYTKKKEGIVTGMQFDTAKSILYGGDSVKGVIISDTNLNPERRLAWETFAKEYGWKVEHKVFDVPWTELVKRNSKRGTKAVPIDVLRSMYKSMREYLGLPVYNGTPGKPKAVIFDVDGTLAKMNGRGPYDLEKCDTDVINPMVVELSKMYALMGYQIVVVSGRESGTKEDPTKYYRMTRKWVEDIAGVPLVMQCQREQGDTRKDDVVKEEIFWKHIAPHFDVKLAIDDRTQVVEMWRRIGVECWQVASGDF
T7 RNA polymerase, sequence (P00573 whole entry): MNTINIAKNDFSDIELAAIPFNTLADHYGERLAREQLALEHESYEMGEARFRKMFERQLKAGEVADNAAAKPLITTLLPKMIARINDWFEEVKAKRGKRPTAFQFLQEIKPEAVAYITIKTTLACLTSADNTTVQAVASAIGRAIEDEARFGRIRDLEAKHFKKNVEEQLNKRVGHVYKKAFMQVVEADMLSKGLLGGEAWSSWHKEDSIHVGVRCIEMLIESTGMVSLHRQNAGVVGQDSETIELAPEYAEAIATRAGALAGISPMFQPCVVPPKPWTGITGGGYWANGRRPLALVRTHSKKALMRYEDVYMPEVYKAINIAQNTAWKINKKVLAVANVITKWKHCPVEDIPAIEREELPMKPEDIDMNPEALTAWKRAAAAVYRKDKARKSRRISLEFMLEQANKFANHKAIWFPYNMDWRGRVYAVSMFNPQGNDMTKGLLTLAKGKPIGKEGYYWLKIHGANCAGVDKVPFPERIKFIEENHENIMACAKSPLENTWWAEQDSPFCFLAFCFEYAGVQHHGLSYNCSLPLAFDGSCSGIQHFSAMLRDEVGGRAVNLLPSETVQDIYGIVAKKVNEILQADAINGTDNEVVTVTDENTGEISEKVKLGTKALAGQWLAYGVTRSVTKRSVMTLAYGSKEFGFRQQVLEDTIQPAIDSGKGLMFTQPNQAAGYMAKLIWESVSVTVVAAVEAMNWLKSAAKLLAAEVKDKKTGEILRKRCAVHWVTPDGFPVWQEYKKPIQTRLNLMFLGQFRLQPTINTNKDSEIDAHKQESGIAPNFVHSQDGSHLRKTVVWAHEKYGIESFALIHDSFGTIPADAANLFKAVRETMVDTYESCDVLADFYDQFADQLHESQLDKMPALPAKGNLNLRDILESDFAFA
DNA polymerase kappa, sequence (Q9UBT6 whole entry, the tested form may be a part): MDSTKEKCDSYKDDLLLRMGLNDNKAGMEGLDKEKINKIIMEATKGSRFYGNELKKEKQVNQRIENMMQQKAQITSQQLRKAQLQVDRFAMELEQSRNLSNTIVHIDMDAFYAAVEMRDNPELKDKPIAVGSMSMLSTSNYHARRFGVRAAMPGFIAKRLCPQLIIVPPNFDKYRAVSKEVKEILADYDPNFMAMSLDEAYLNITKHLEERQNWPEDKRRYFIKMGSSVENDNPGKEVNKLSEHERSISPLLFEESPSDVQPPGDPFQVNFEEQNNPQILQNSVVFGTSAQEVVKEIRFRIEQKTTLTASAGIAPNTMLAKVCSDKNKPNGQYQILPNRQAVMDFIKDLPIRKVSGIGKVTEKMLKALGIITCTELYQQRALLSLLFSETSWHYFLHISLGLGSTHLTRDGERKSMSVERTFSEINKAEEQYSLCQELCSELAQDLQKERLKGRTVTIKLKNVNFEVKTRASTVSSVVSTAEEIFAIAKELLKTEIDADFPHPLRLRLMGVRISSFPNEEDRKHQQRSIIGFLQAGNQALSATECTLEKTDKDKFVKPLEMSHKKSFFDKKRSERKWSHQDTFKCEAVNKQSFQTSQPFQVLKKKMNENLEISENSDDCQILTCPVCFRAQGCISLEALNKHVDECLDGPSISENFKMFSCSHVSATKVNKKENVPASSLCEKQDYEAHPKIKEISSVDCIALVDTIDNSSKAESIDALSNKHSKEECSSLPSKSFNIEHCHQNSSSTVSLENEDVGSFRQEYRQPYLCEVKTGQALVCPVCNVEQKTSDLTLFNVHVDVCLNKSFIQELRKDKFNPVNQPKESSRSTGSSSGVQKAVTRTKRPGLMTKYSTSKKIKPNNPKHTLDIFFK

With `CCCCCCCCCCCC(=O)Oc1cccc2c1C(=O)C=CC2=O` the IC50 [1] was greater than 100 µM, the IC50 [2] was 6.3 µM and the IC50 [3] was 6.8 µM. For the same molecule, the inhibition [4] was “Active”, the inhibition [5] was “Active” and the Activity [6] was “Active”. The IC50 [7] was greater than 100 µM, the inhibition [8] was “Active” and the IC50 [9] was greater than 100 µM. For the same molecule, the IC50 [10] was 7.6 µM, the IC50 [11] was greater than 100 µM and the Activity [12] was “Non-toxic”. For the same molecule, the IC50 [13] was 8.4 µM, the inhibition [14] was “Active” and the IC50 [15] was greater than 100 µM. The IC50 [16] was greater than 100 µM, the IC50 [17] was 7.1 µM and the IC50 [18] was 7 µM. The IC50 [19] was greater than 100 µM, the CC50 [20] was greater than 10 µM and the IC50 [21] was greater than 100 µM. For the same molecule, the IC50 [22] was 6.5 µM, the Activity [23] was “inactive” and the IC50 [24] was greater than 100 µM.

Work on `CCCCCCCC/C=C\CCCCCCCC(=O)Oc1cccc2c1C(=O)C=CC2=O` yielded an IC50 [1] greater than 100 µM, an IC50 [2] of 0.68 µM and an IC50 [3] of 8.1 µM. The inhibition [4] was “Active”, the inhibition [5] was “Active” and the Activity [6] was “Active”. The IC50 [7] was greater than 100 µM, the inhibition [8] was “Active” and the IC50 [9] was greater than 100 µM. The IC50 [10] was 11.5 µM, the IC50 [11] was greater than 100 µM and the Activity [12] was “Non-toxic”. The IC50 [13] was 11.9 µM, the inhibition [14] was “Active” and the IC50 [15] was greater than 100 µM. For the same molecule, the IC50 [16] was greater than 100 µM, the IC50 [17] was 8.7 µM and the IC50 [18] was 10.2 µM. It also gave an IC50 [19] greater than 100 µM, a CC50 [20] greater than 10 µM and an IC50 [21] greater than 200 µM. The IC50 [22] was 0.72 µM, the Activity [23] was “inactive” and the IC50 [24] was greater than 100 µM.

— ChEMBL document CHEMBL1914406, “Inhibitory effect of novel 5-O-acyl juglones on mammalian DNA polymerase activity, cancer cell growth and inflammatory response” (Bioorg Med Chem, 2011)
